Some results are limits rather than exact numbers.

Assay [1] deals with T1, Glucocorticoid receptor (Homo sapiens, UniProt P04150).
T1 sequence (P04150 whole entry): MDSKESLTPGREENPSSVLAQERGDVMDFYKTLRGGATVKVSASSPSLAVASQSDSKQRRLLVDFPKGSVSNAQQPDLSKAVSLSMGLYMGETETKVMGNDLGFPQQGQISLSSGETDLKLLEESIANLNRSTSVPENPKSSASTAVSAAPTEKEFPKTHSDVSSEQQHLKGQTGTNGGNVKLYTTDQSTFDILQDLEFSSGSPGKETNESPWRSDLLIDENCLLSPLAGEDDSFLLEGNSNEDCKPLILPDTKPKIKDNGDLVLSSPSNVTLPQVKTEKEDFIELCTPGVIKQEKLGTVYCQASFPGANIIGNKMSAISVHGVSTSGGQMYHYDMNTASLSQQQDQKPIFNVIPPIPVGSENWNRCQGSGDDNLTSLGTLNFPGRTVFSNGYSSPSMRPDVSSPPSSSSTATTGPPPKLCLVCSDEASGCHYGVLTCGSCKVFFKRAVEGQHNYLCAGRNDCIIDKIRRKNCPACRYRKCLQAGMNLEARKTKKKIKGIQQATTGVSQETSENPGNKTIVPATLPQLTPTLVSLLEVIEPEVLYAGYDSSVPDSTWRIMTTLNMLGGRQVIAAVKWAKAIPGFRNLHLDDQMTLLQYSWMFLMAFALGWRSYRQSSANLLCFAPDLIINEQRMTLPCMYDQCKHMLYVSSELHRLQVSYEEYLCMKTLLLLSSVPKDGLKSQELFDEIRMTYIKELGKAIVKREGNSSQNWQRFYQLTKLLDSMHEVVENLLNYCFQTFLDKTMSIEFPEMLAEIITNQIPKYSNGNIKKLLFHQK
The experiment in a line: Transactivation activity at glucocorticoid receptor alpha human 13D3/Huh7 cells assessed as induction of TAT activity after 4 hrs by spectrophotometry. Type of assay: cell-based, Huh-7.

Assay [2] relates to Blood. The experiment in a line: Antiinflammatory activity in human whole blood assessed as inhibition of LPS-induced TNFalpha production after overnight incubation by ELISA relative to Dexamethasone. Type of assay: functional. A digest of the protocol:
(§1)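 Whole blood from two donors per experiment was collected into ACD-A. Compounds were added and the blood was incubated about 20 h at 37 °C under 5% CO2. Blood was then stimulated for 5 h with LPS (final 100 ng/mL, for TNFα) or IL-1β (final 10 ng/mL, for IL-8). Plasma TNFα or IL-8 was measured by ELISA. Efficacy was expressed as % of dexamethasone, and values are means of at least two experiments.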

Assay [3] deals with Blood. As to the kind of experiment: Antiinflammatory activity in human whole blood assessed as inhibition of TNF-alpha-induced IL-8 production after overnight incubation by ELISA. Type of assay: functional, tissue-based.
The test system of assay [4] is Blood. As to the kind of experiment: Antiinflammatory activity in human whole blood assessed as inhibition of IL-1beta-induced IL-8 production after overnight incubation by ELISA. It is filed as functional, tissue-based. A digest of the protocol:
as §1

For assay [5], the target named is T1, Glucocorticoid receptor. As to the kind of experiment: Transrepression activity at glucocorticoid receptor alpha in phorbol myristate acetate-stimulated human A549 cells assessed as inhibition of AP1 response element by luciferase reporter gene assay. Type of assay: cell-based.
Assay [6] has as its system Blood. As to the kind of experiment: Antiinflammatory activity in human whole blood assessed as inhibition of IL-1beta-induced IL-8 production after overnight incubation by ELISA relative to Dexamethasone. It is filed as functional. A digest of the protocol:
as §1

Assay [7] has as its target T1, Glucocorticoid receptor. As to the kind of experiment: Transrepression activity at glucocorticoid receptor alpha in IL-1beta-stimulated human A549 cells assessed as inhibition of NFkappaB-dependent E-selectin transcription by luciferase reporter gene assay. Type of assay: cell-based.
Assay [8] concerns Blood. As to the kind of experiment: Antiinflammatory activity in human whole blood assessed as inhibition of LPS-induced TNFalpha production after overnight incubation by ELISA. Type of assay: functional, tissue-based. A digest of the protocol: as §1
Assay [9] addresses T1, Glucocorticoid receptor. The experiment in a line: Transactivation activity at GR-alpha in human NP1 Hela cells assessed as inhibition of GAL4-DBD after 20 hrs by luciferase reporter gene assay. It is filed as cell-based.
Assay [10] has as its system Blood. The experiment in a line: Antiinflammatory activity in human whole blood assessed as inhibition of TNF-alpha-induced IL-8 production after overnight incubation by ELISA relative to dexamethasone. It is filed as functional.
Assay [11] has as its target T1, Glucocorticoid receptor. The experiment in a line: Transactivation activity at GR-alpha in human NP1 Hela cells assessed as induction of GAL4-DBD after 20 hrs by luciferase reporter gene assay. It is filed as cell-based.
Assay [12] has as its target T1, Glucocorticoid receptor. The experiment in a line: Displacement of GS-red from glucocorticoid receptor by fluorescence polarization assay.
In a further assay the target is T2, Progesterone receptor (Homo sapiens, UniProt P06401).
T2 sequence (P06401 whole entry): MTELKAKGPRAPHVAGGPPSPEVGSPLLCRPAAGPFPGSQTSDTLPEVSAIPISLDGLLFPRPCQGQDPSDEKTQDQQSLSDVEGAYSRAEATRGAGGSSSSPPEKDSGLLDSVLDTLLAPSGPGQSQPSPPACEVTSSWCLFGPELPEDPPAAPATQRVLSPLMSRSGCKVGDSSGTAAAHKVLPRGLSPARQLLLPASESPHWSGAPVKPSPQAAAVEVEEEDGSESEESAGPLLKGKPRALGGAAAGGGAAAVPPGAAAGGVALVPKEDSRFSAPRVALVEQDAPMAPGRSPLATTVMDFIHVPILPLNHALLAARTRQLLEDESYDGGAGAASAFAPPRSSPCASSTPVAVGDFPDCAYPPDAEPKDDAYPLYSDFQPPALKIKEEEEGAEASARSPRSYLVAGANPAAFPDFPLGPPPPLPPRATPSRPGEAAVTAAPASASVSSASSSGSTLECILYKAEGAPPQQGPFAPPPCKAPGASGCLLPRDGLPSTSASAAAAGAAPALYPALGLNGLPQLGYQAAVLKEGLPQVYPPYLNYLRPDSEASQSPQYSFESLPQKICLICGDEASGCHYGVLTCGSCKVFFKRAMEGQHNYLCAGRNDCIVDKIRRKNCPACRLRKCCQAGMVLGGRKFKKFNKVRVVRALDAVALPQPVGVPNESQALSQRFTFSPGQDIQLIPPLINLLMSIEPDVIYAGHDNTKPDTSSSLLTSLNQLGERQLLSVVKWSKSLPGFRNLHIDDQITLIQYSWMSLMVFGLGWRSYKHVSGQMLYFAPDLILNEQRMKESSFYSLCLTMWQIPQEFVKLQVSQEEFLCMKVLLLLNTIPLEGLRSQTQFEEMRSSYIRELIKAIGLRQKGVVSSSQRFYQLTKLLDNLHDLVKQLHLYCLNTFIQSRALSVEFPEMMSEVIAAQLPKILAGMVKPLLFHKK
The experiment in a line: Displacement of fluorescently labeled ligand from progesterone receptor by fluorescence polarization assay.

On to `CC(C)(C(=O)Nc1nncs1)[C@H]1c2ccccc2Oc2nc(-c3ccc(C(=O)N4CCC(F)(F)C4)c(Cl)c3)ccc21`, for which the half-maximal effective concentration (EC50) at Glucocorticoid receptor [1] came to 329 nM; in the assay on Blood [3] it was 2850 nM; with Blood [4], 5250 nM; on Glucocorticoid receptor [5] it was 50 nM; on Glucocorticoid receptor [7], 33.8 nM; with Blood [8] it was 932 nM. Moreover, the EC50 turned out to be 130 nM at Glucocorticoid receptor [9] and 165 nM on Glucocorticoid receptor [11]. Also, the Imax was 85% in the assay on Blood [2], 82% in the assay with Blood [6] and 59% in the assay with Blood [10]. The affinity on Glucocorticoid receptor [12] corresponds to a Ki of 3.08 nM.
With `CNC(=O)c1ccc(-c2ccc3c(n2)Oc2ccccc2[C@@H]3C(C)(C)C(=O)Nc2nncs2)cc1F`, the EC50 on Glucocorticoid receptor [1] was more than 5000 nM; in the assay on Blood [3], more than 20000 nM; in the assay with Blood [4] it was more than 20000 nM; at Glucocorticoid receptor [5], 34.1 nM; on Glucocorticoid receptor [7] it was 157 nM; with Blood [8], 819 nM. In addition, the half-maximal effective concentration (EC50) was 408 nM on Glucocorticoid receptor [9] and more than 10000 nM on Glucocorticoid receptor [11]. The figures for the Imax with Blood [2], in the assay on Blood [6] and in the assay on Blood [10] were 58%, 35% and 15%, respectively. The molecule also had a Ki at Glucocorticoid receptor [12] of 5.48 nM.
Regarding `CC(C)Oc1ccc(-c2ccc3c(n2)Oc2ccccc2[C@@H]3C(C)(C)C(=O)Nc2nncs2)cc1F`, the concentration for a half-maximal effect (EC50) on Glucocorticoid receptor [1] is 876 nM; with Blood [3], more than 20000 nM; with Blood [4] it was more than 20000 nM; at Glucocorticoid receptor [5], 47 nM; on Glucocorticoid receptor [7], 73 nM; with Blood [8], more than 5000 nM. The EC50 on Glucocorticoid receptor [9] turned out to be 162 nM; at Glucocorticoid receptor [11] it was 496 nM. For the same molecule, the figures for the Imax with Blood [2], in the assay on Blood [6] and with Blood [10] were 49%, 7% and 12%, respectively. The molecule further yielded a Ki on Glucocorticoid receptor [12] of 3.9 nM.
For `CC(C)Oc1ccc(-c2ccc3c(n2)Oc2ccccc2[C@H]3C(C)(C)C(=O)Nc2nncs2)cc1`, the EC50 was 107 nM on Glucocorticoid receptor [1], 18.1 nM at Glucocorticoid receptor [5], 77 nM on Glucocorticoid receptor [9] and 135 nM on Glucocorticoid receptor [11]. Besides, the inhibition constant Ki on Progesterone receptor came out at 310 nM; on Glucocorticoid receptor [12], 1.6 nM.
For `CC(C)(C(=O)Nc1nncs1)[C@H]1c2ccccc2Oc2nc(-c3ccc(C(=O)N4CCCCC4)c(F)c3)ccc21`, the concentration for a half-maximal effect (EC50) at Glucocorticoid receptor [1] is more than 5000 nM; in the assay on Blood [3], more than 20000 nM; with Blood [4], 3190 nM; at Glucocorticoid receptor [5], 27.5 nM; at Glucocorticoid receptor [7], 25.6 nM; with Blood [8], 5470 nM. Moreover, the values for the half-maximal effective concentration (EC50) on Glucocorticoid receptor [9] and on Glucocorticoid receptor [11] were 204 nM and more than 10000 nM, respectively. Also, the Imax in the assay with Blood [2] is on record as 73%; in the assay on Blood [6], 27%; with Blood [10], 45%. Further, at Glucocorticoid receptor [12], affinity was put at a Ki of 1.68 nM.
Regarding `CC(C)(C(=O)Nc1nncs1)[C@H]1c2ccccc2Oc2nc(-c3ccc(C(=O)N4CCCC4)c(F)c3)ccc21`, the EC50 at Glucocorticoid receptor [1] was 389 nM; in the assay with Blood [3], 1300 nM; in the assay on Blood [4] it was 238 nM; on Glucocorticoid receptor [5], 25 nM; on Glucocorticoid receptor [7], 29.2 nM; in the assay on Blood [8], 886 nM. Also, the results for the EC50 on Glucocorticoid receptor [9] and at Glucocorticoid receptor [11] were 205 nM and 177 nM, respectively. The Imax in the assay on Blood [2] came to 80%; in the assay on Blood [6], 86%; in the assay with Blood [10], 61%. In addition, the affinity at Glucocorticoid receptor [12], expressed as Ki, was 1.96 nM.
As to `CC(C)(C(=O)Nc1nncs1)[C@H]1c2ccccc2Oc2nc(-c3ccc(C(=O)N4CCOCC4)c(F)c3)ccc21`, the EC50 at Glucocorticoid receptor [1] was found to be 93 nM; with Blood [3], 382 nM; with Blood [4], 789 nM; on Glucocorticoid receptor [5] it was 11.7 nM; on Glucocorticoid receptor [7], 11.7 nM; in the assay on Blood [8], 469 nM. Besides, the figures for the half-maximal effective concentration (EC50) at Glucocorticoid receptor [9] and on Glucocorticoid receptor [11] were 34.4 nM and 78.9 nM, respectively. Also, the Imax stood at 88% in the assay with Blood [2], 92% in the assay with Blood [6] and 84% with Blood [10]. Moreover, the inhibition constant (Ki) on Glucocorticoid receptor [12] worked out at 2.7 nM.
In the case of `CC(C)(C(=O)Nc1nncs1)[C@H]1c2ccccc2Oc2nc(-c3ccc(C(=O)N4CCC(F)(F)C4)c(F)c3)ccc21`, the EC50 on Glucocorticoid receptor [1] amounted to 1990 nM; in the assay on Blood [3], 3070 nM; in the assay on Blood [4] it was 2490 nM; at Glucocorticoid receptor [5] it was 37.9 nM; on Glucocorticoid receptor [7] it was 20.6 nM; in the assay with Blood [8], 4020 nM. In addition, the figures for the concentration for a half-maximal effect (EC50) at Glucocorticoid receptor [9] and on Glucocorticoid receptor [11] were 99.3 nM and 192 nM, respectively. For the same molecule, the values for the Imax in the assay on Blood [2], in the assay with Blood [6] and with Blood [10] were 78%, 81% and 67%, respectively. On Glucocorticoid receptor [12], this molecule came in with a Ki of 2.53 nM.

(Values after ChEMBL document CHEMBL1909630, “Azaxanthene based selective glucocorticoid receptor modulators: design, synthesis, and pharmacological evaluation of (S)-4-(5-(1-((1,3,4-thiadiazol-2-yl)amino)-2-methyl-1-oxopropan-2-yl)-5H-chromeno[2,3-b]pyridin-2-yl)-2-fluoro-N,N-dimethylbenzamide (BMS-776532) and its methylene homologue …” (J Med Chem, 2011).)
